Assay results pooled from the literature.
Each line is one published result; the experiments were not run side by side.
Target: Death-associated protein kinase 1 (DAPK1, Homo sapiens, UniProt P53355)

C[C@@]1(Cc2ccc(C#N)cc2)C(=O)N(c2cc(Cl)cc(Cl)c2)c2ncc(C(=O)NC3(c4nc(C5CCC5)no4)CC3)n21 — remaining binding (cell-free assay; competition with immobilised ligand; 1 µM): 100%
Cn1c(=O)n(-c2ccc(C(C)(C)C#N)cc2)c2c3cc(-c4cnc5ccccc5c4)ccc3ncc21 — remaining activity (enzyme activity; inhibitor; 10 µM): 107%
CC/C(=N\NC(=O)NCc1cccc(O)c1)c1ccc(O)c(C)c1O — inhibition (enzyme activity; inhibitor; 0.1 µM): -1.6%
CC(C)(O)[C@H]1CC[C@H](Nc2ccc3ncc(-c4cccc(C(F)(F)F)c4)n3n2)CC1 — remaining activity (enzyme activity; inhibitor; 1 µM): 110%
CC(=O)Nc1c(C(C)=O)c(=O)n(C)c2nc(-c3ccc(Cl)cc3Cl)c(-c3ccc(Cl)cc3)cc12 — remaining binding (cell-free assay; competition with immobilised ligand; 1 µM): 100%
Cc1ccc(C(=O)Nc2ccc(CN3CCN(C)CC3)c(C(F)(F)F)c2)cc1C#Cc1cnc2cccnn12 — remaining activity (enzyme activity; inhibitor; 23.5 nM): 95%
N#Cc1ccc(Nc2ccc3[nH]c(=O)[nH]c3c2)c(Cl)c1 — remaining binding (cell-free assay; competition with immobilised ligand; 1 µM): 100%
Cc1ccc(Nc2nccc(N(C)c3ccc4c(C)n(C)nc4c3)n2)cc1S(N)(=O)=O — inhibition (enzyme activity; inhibitor; 10 µM): 12%
CCCCN(CCCC)C(=O)CN1C[C@H](c2cc(OC)c3c(c2)OCO3)[C@@H](C(=O)O)[C@@H]1CC(C)(C)CCC — remaining binding (cell-free assay; competition with immobilised ligand; 1 µM): 100%
O=C(Nc1cnn(-c2csc(C(=O)NC3COC3)c2)c1)Nc1c(F)cccc1Cl — remaining activity (enzyme activity; inhibitor; 5 µM): 98.9%
Nc1ncnc2occ(-c3ccc(NC(=O)Nc4cc(C(F)(F)F)ccc4F)cc3)c12 — remaining signal (cell-free assay; inhibitor; 20 µM): 29%
N#CCCc1ccc2c(c1)-c1[nH]c3ccc([N+](=O)[O-])cc3c1CC(=O)N2 — remaining signal (cell-free assay; 0.5 µM): 96.5%
COc1cc(Nc2cnc(C#N)c(O[C@H](C)CN(C)C)n2)ncc1-c1cnn(C)c1 — remaining activity (enzyme activity; inhibitor; radiometric; 1 µM): 95%
FC(F)(F)Oc1cccc(-c2cnc3ccc(-c4ccncc4)nn23)c1 — activity vs control (enzyme activity; inhibitor; radiometric; 5 µM): 91%
CNC(=O)c1cc(Oc2ccc(NC(=O)Nc3ccc(Cl)c(C(F)(F)F)c3)cc2)ccn1 — inhibition (enzyme activity; inhibitor; 10 µM): 12%
CN1CC(Oc2cnc(C#N)cc2-c2ccn3nc(NC(=O)C4CC4)cc3c2)C1 — inhibition (enzyme activity; inhibitor; 1 µM): 1%
Cc1cnc(NC2CCOCC2)nc1-n1cnc(C(=O)NC(CN)c2cc(F)cc(Cl)c2)c1 (stereo not shown) — remaining activity (enzyme activity; inhibitor; radiometric; 1 µM): 96%
CCCOc1ccc(OC)c(F)c1C(=O)c1ccc(C(=O)N[C@@H]2CNC[C@H]2NC(=O)c2ccc3[nH]ncc3c2)cc1 — remaining activity (enzyme activity; inhibitor; 10 µM): 81%
CC(C)(C)c1nc2c(s1)c1nc(N)ncc1c1ccc(NS(=O)(=O)c3c(F)cccc3F)c(F)c12 — remaining activity (enzyme activity; inhibitor; radiometric; 1 µM): 79%
O=C1NC(=O)c2cc(Nc3ccc(F)cc3)c(Nc3ccc(F)cc3)cc21 — remaining signal (cell-free assay; 0.5 µM): 81.3%
Cc1noc([C@H]2C[C@@H](c3ccc(C(F)(F)F)cc3)CN(C(=O)N3CCS(=O)(=O)C3)C2)n1 — remaining binding (cell-free assay; competition with immobilised ligand; 1 µM): 100%
CN(C)C1CCN(CC#Cc2nn(C3CCCC3)c3nc(NCc4ccccc4)ncc23)C1 (stereo not shown) — inhibition (enzyme activity; inhibitor; FRET; 0.1 µM): 1%
CS(=O)(=O)NCC[C@H](NC(=O)c1cncc2c1cnn2-c1ccc(F)cc1)c1ccnc(S(C)(=O)=O)c1 — remaining binding (cell-free assay; competition with immobilised ligand; 1 µM): 100%
Nc1nc(Nc2ccc(S(N)(=O)=O)cc2)nn1C(=O)c1c(F)cccc1F — remaining signal (cell-free assay; 0.5 µM): 93.8%
CN(C)c1ncnc(-c2ccc3nc(Nc4cc(CN5CCN(C(=O)CC(F)(F)F)CC5)ccn4)[nH]c3c2)c1Cl — remaining binding (cell-free assay; competition with immobilised ligand; 1 µM): 100%
CS(=O)(=O)CCNCc1ccc(-c2ccc3ncnc(Nc4ccc(OCc5cccc(F)c5)c(Cl)c4)c3c2)o1 — remaining signal (cell-free assay; 0.5 µM): 107%
FC(F)c1nc2ccccc2n1-c1nc(N2CCOCC2)nc(N2CCOCC2)n1 — remaining activity (enzyme activity; inhibitor; 10 µM): 75%
CCOC(=O)c1cc2cc(-c3cc(C(=O)NCc4ccc(C(=O)O)cc4)nn3C)ccc2[nH]1 — remaining binding (cell-free assay; competition with immobilised ligand; 0.1 µM): 84%
